# An excerpt weighted towards active compounds, which were near 3.5% of everything screened.
# MrgX1 agonist: human MrgX1 receptor agonism, primary screen; Q96LB2; MrgX1-HEK293 cells, Fluo-4 calcium fluorescence, agonist mode; stronger effect = higher value; B-score at 10 µM; actives 0.44% (n = 310,000); AID 588627;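 active = calcium response B-score plate-corrected fluorescence ratio at least 3 library SD, with starting fluorescence B-score inside 5 SD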
# Target sequence (Q96LB2 whole entry, looked up): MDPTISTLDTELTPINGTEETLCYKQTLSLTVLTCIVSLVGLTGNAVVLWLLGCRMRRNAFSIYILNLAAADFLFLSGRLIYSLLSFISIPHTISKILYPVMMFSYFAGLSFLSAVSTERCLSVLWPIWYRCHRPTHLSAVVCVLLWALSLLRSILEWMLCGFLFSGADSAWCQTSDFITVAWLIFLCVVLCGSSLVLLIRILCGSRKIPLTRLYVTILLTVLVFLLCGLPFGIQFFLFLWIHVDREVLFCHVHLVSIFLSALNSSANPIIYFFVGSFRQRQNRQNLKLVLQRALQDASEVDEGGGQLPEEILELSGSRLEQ
#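 Material: MrgX1-expressing HEK293 cells / Dosing: compound as first of three additions / Incubation: overnight seeding, then 1 h dark dye loading / Signal: Fluo-4 NW calcium fluorescence / Evaluation: B-scored fluorescence response ratio / Benchmarks: positive and negative control wells on each plate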
# MrgX1 antag: antagonists of human MrgX1 receptor; Q96LB2; MRGX1-HEK293 calcium flux, Fluo-4, BAM8-22 antagonism; stronger effect = lower value; B-score at 10 µM; actives 1.3% (n = 310,000); AID 588676;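 active = calcium-response B-score plate-corrected more than 3 library SD below zero, starting fluorescence within 5 deviations, no agonist response on first addition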;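 also: peak minus trough fluorescence over baseline after final BAM8-22 challenge near maximal dose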
# MrgX1 PAM: allosterically activates human MrgX1 receptor signaling. actives 0.63% (n = 310,000). MrgX1-HEK293, Fluo-4 calcium flux, FDSS; stronger effect = higher value. Q96LB2. B-score at 10 µM;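 active = plate-corrected calcium response at least 3 library SD above typical, normal starting fluorescence, not activating the receptor alone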;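 also: compound read alongside a low EC10 to EC30 dose of BAM8-22 agonist; peak minus trough fluorescence over baseline measured at the second addition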
# RGS4 block: human RGS4 inhibition. P49798. HEK293 M3R/RGS4 inducible, Fluo-4 calcium flux; stronger effect = higher value; triggered by carbachol at its EC20. B-score at 10 µM. actives 0.45% (n = 310,000). AID 463165;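 active = B-score, a plate-corrected calcium signal, over three deviations above library mean, with baseline fluorescence within five deviations of library mean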;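 also: RGS4 expression induced by doxycycline in cells with stable M3 receptor; B-score is computed from the integrated fluorescence ratio over baseline after carbachol; higher B-score means a larger calcium signal and so more RGS4 inhibition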
# Target sequence (P49798 whole entry, looked up): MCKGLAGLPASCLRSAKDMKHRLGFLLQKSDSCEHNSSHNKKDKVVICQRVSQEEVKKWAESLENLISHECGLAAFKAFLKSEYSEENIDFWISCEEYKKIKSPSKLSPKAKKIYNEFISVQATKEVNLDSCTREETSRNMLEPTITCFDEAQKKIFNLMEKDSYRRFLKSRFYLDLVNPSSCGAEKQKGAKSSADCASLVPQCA
# RGS4 pot: potentiators or activators of RGS4 | HEK293 M3R/inducible RGS4, carbachol calcium flux Fluo4; stronger effect = lower value | B-score at 10 µM | actives 0.92% (n = 310,000) | AID 463111;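 active = B-score of the integrated calcium signal more than 4 SD below the library mean, with starting fluorescence not abnormally high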;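 also: negative B-score means reduced calcium response which marks RGS4 activation or potentiation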
#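 test system = HEK293 cells with stable M3R and inducible RGS4 | schedule = recording 10 s baseline at 1 Hz, 100 s post-agonist | technique = Fluo4-AM (2 µM) calcium-flux fluorescence, kinetic read | measure = Agonist-evoked peak-minus-minimum fluorescence over baseline, integrated ratio, B score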
# RGS4 act valid: RGS4 activation, validation assay; shares compounds with RGS4 pot; HEK293 M3R/RGS4 inducible, carbachol calcium flux Fluo4; actives 89% (n = 1,100); inhibition, % at 10 µM;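 active = inhibition above 3 SD of the buffer control wells, cut at about 41% in these data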;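 also: signal is the integrated peak-minus-minimum Fluo4 fluorescence over baseline ratio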
# RGS4 act ctr: activity in cells without induced RGS4 expression; actives 82% (n = 1,100); inhibition, % at 10 µM; shares compounds with RGS4 pot; HEK293 M3R non-induced RGS4, Fluo4 calcium flux; after carbachol challenge at its EC90;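 active = inhibition exceeding 3 SD of buffer-only control wells, cut at about 26% in these data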;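 also: percent drop in integrated peak-minus-baseline over baseline Fluo4 ratio after carbachol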
# Active calls of the source: *; i = inactive; . = not tested or not shown.
SMILES,MrgX1 agonist,MrgX1 antag,MrgX1 PAM,RGS4 block,RGS4 pot,RGS4 act valid,RGS4 act ctr
Cc1ccc(N2CN(Cc3cccnc3)CNC2=S)c(C)c1,i,i,i,i,i,.,.
CC1CC(C)(C)N(C(=O)CSc2ccc(-c3ccc(F)cc3)nn2)c2ccccc21 (configuration not stated),i,i,i,i,-13*,94*,72*
CN(C)C(CNC(=O)c1ccc(C2SCCS2)cc1)c1ccccc1 (configuration not stated),i,i,i,i,-10*,94*,80*
CCC(C(=O)NN1C(=O)c2ccccc2C1=O)c1ccccc1 (configuration not stated),i,i,i,i,i,.,.
Cc1cccc(OCC(=O)N2CCN(c3nnc(-c4ccccc4)c4ccccc34)CC2)c1,i,i,i,i,-8*,78*,30*
CCCc1nnc(NC(=O)CCC(=O)N2CCCCC2CC)s1 (configuration not stated),i,i,i,i,-7.8*,0,0
COc1ccccc1C(=O)Nc1nnc(S(=O)(=O)N(C)Cc2ccccc2)s1,i,i,i,i,-8.9*,89*,52*
O=C(Nc1cccc(-c2nc3ccccc3s2)c1)c1cccs1,i,i,i,i,-8.1*,92*,67*
CCC(C)[C@H](NC(=O)NC1CCCc2ccccc21)C(=O)OC (some centres not stated),i,i,i,i,-8.3*,0,0
COc1ccc(CCC(=O)Nc2nnc(C)s2)cc1,i,i,i,i,i,.,.
C/C=C1\COC(C(=O)NCc2ccccc2)(C(F)(F)F)C=C1C=C(C)C (configuration not stated),i,i,i,i,-7.8*,92*,93*
CCc1ccc(C2CC(=O)N(c3cccc(F)c3)C3=C2C(=O)OC3)cc1 (configuration not stated),i,i,i,i,i,.,.
N#Cc1ccccc1NC(=O)c1ccc2c(Cl)c3c(nc2c1)CCCC3,i,i,i,i,-8.1*,72*,47*
O=C1C=C(N2CCCCCC2)C2(CCCCC2)O1,i,i,i,i,-8.4*,66*,0
CC(C)c1nc(N2CCN(C(=O)c3ccco3)CC2)c(C#N)c2c1COC(C)(C)C2,i,i,i,i,-11*,82*,42*
O=C(COC(=O)/C=C/c1ccc([N+](=O)[O-])cc1)NCc1ccccc1,i,i,i,i,i,.,.
CCN(CC)CCn1c(=N)n(CC(=O)c2ccc(Br)s2)c2ccccc21,i,i,i,i,-7.8*,58*,84*
COc1ccc(F)cc1S(=O)(=O)NCc1ccccc1,i,i,i,i,i,.,.
CCCCCCCCOC(=O)C1=C(C)Nc2nnnn2C1c1cccs1 (configuration not stated),i,i,i,i,-11*,90*,75*
COCCN(CCOC)C(=O)c1cc2sc3ccccc3c2s1,i,i,i,i,i,.,.
CCN(CC)S(=O)(=O)c1cc(NC(=O)C(C)N2CCN(c3ccccn3)CC2)ccc1C (configuration not stated),i,i,i,i,-9.1*,64*,0
CCN(CC)C1CCN(C(=O)c2cc(COc3cccc4cccnc34)on2)C1 (configuration not stated),.,.,.,i,-9.2*,90*,75*
Cc1ccc2c(c1)/C(=C/c1ccco1)C(=O)N2,i,i,i,i,i,.,.
Cc1cccc(NC2=Nc3ccccc3N3C2=Nc2c(c(C)nn2-c2ccccc2)C3c2ccc(O)c(O)c2)c1 (configuration not stated),i,i,i,i,i,.,.
CC1CC(C)CN(CCCNC(=O)c2ccc3c(c2)N(Cc2ccccc2)C(=O)c2ccccc2S3=O)C1 (configuration not stated),i,i,i,i,-7.2*,.,.
SMILES,MrgX1 agonist,MrgX1 antag,MrgX1 PAM,RGS4 block,RGS4 pot,RGS4 act valid,RGS4 act ctr
O=c1[nH]c2ccccc2cc1CN(Cc1cccnc1)S(=O)(=O)c1ccc(Cl)cc1,i,i,7.3*,i,-7.8*,73*,30*
CC(C)c1cc(-c2cc(C(=O)NCc3ccccc3)on2)nc(NCC2CC2)n1,i,i,i,i,-8.4*,92*,92*
Cc1oc2c(CN3CCCCC3)c(O)ccc2c(=O)c1-c1ccc(Cl)cc1,i,i,i,i,i,.,.
CN(CC1CCCN(CCc2cccc(C(F)(F)F)c2)C1)C(=O)c1cc2ccccc2o1 (configuration not stated),.,.,.,i,-12*,92*,74*
CN(Cc1ccccc1O)CC1CCCN(CCc2ccc(Cl)cc2)C1 (configuration not stated),i,i,i,i,-10*,94*,73*
Cc1ccc(NC(=S)NC(NC(=O)c2ccccc2C)C(Cl)(Cl)Cl)c(C)c1 (configuration not stated),i,i,i,i,-8.5*,0,0
COc1cc2c(cc1NC(=S)Nc1cccc3ccccc13)oc1ccccc12,i,i,i,i,i,.,.
Brc1cccc(-c2nnc3n2CCCCC3)c1,i,i,i,i,i,.,.
CC1=C(C(=O)OCC2CCCO2)C(c2ccccc2)C2=C(CC(C)(C)CC2=O)N1 (configuration not stated),i,i,i,i,-8.2*,0,0
CC(/C=N/NC(=O)c1nnn(-c2nonc2N)c1C(C)C)=C\c1ccco1,i,i,i,i,i,.,.
Cc1cccc(NC(=O)c2cccc(NC(=O)c3ccco3)c2)c1C,i,i,i,i,i,.,.
COC(=O)c1ccc(CN2CCC(Oc3cccc(C(=O)N4CCCC4)c3)CC2)cc1,i,i,i,i,-8*,87*,59*
COC(=O)c1ccc(C(=O)OC)c(NC(=O)COC(=O)CC2CC3CCC2C3)c1 (configuration not stated),i,i,i,i,-9.7*,90*,33*
COc1cc2ccccc2cc1C(=O)N(CCN(C)C)c1nc2c(OC)ccc(OC)c2s1,i,i,8.8*,i,i,.,.
COc1cccc(CN(C)C(=O)CCNC(=O)c2ccc(Br)cc2)c1,i,i,i,i,i,.,.
COc1ccc(-n2nc(C)c3c(=O)c4c([nH]c32)CCCC4)cc1,i,i,i,i,i,.,.

# Source: PubChem (Johns Hopkins Ion Channel Center)
